From PubChem
CCR6 antagonist: CCR6 receptor antagonists, primary screen, cell-based, CHO-K1, luminescence, beta-arrestin, uHTS. C-C chemokine receptor type 6 (Homo sapiens), P51684. CHO-K1 CCR6 PathHunter beta-arrestin, CCL20-stimulated. inhibition, % at 20 µM. 0.49% of 340,000 active;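 active = compounds whose inhibition of the agonist-driven luminescence signal at 20 µM reaches about 50%, limit read from the data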;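 note: cells stimulated with CCL20 at 14 nM final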
APJ agonist: agonists of human apelin receptor APJ, primary screen, CHO-K1 cells, PathHunter beta-arrestin, luminescence. 0% DMSO wells, 100% apelin. P35414. AID 2520, 2010. activation, % at 20 µM. 0.11% of 330,000 active;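 active = activation more than six SD over the plate average, tested at 20 µM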
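Material: CHO-K1 APJ beta-arrestin complementation cell line; Input: cell density 1000 per well; Incubation: compound stimulation 90 min at 25 °C, detection 60 min; Signal: luminescence from split beta-galactosidase complementation, Galacton Star/Emerald II substrate; Controls: DMSO-only wells as negative, 10 nM Apelin-13 as positive control.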
APJ antagonist: antagonists of human apelin receptor APJ, primary screen, CHO-K1 cells, beta-arrestin complementation, luminescence; 0.32% of 330,000 active; P35414; inhibition, % at 20 µM;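 active = inhibition above about 40% at 20 µM, limit read from the data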;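 note: cells challenged with 10 nM apelin-13 agonist together with compound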
CXCR6 block: CXCR6 receptor inhibitors, primary screen, cell-based, beta-arrestin, luminescence, CHO-K1 PathHunter, 1536-well; C-X-C chemokine receptor type 6 (Homo sapiens), O00574; AID 602244, 2012; inhibition, % at 20 µM; 0.36% of 360,000 active; in the data active = inhibition above about 34%, passing the limit was not always enough;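 note: antagonist mode with CXCL16 agonist at 10 nM final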
EBI2 antag: EBI2 receptor antagonists, beta-arrestin recruitment, primary screen, cell-based, luminescence, 7a,25-OHC stimulation, uHTS. inhibition, % at 5 µM. 7a,25-OHC stimulated. G-protein coupled receptor 183 (Homo sapiens), P32249. 0.81% of 360,000 active; in the data active = inhibition above about 38%;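 note: enzyme fragment complementation signal reports receptor beta-arrestin coupling in cells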
Target sequence (P32249 whole entry, looked up, the tested form may be a part): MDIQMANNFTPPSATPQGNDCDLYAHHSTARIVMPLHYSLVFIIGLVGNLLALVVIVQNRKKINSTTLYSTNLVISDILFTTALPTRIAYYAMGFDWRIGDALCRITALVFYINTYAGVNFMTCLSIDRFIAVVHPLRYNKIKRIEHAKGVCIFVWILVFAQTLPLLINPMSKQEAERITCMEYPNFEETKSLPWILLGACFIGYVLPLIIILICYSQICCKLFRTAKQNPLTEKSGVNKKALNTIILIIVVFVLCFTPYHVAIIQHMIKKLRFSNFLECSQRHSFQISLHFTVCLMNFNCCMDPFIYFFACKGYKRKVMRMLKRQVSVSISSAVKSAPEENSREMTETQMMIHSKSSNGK
CXCR6 antag conf: CXCR6 receptor antagonists, confirmation, cell-based, single concentration, beta-arrestin, luminescence; shares compounds with CXCR6 block; CHO-K1 CXCR6 PathHunter beta-arrestin; inhibition, % at 20 µM; 65% of 700 active; AID 602409, 2012;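 active = mean inhibition over four retests above 40%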;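 note: receptor stimulated with 10 nM CXCL16 agonist; beta-galactosidase fragment complementation upon beta-arrestin recruitment to receptor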
Hits are given with their value; . = inactive; / = no result given. A selection: hits, their analogues and other compounds. The true share with any hit is near 1.5%.

SMILES | CCR6 antagonist | APJ agonist | APJ antagonist | CXCR6 block | EBI2 antag | CXCR6 antag conf
CC(C)(C)CC(C)(C)c1ccc(O)c(CN2CCN(CCC#N)CC2)c1 | . | . | . | . | . | /
CC(C)(O)c1ccc2c(c1)CCC1C(C)(C(=O)O)CCCC21C (stereo not drawn) | . | . | . | . | . | /
COc1cccc(OC)c1C(=O)Nc1ccc2nc(C)c(C)nc2c1 | . | . | . | 65 | . | .
CCOC(=O)Cc1csc(SCC(=O)NC2CCCCC2)n1 | . | . | . | . | . | /
CC(=O)Nc1nnc(SCC(=O)N2CCN(Cc3ccccc3)CC2)s1 | . | . | . | . | . | /
CCCOc1ccc(CN(CCC#N)C(=S)NC(=O)c2ccccc2)cc1 | / | . | . | 44 | . | 59
O=C(NC1CCCC1)c1cccc2c1C(=O)c1ccc(N3CCCCC3)cc1S2(=O)=O | . | . | . | . | . | /
CN(C)CCCN(C(=O)CCS(=O)(=O)c1ccccc1)c1nc2cc3c(cc2s1)OCO3 | 50.2 | . | . | 39.9 | 41.7 | 57.2
COc1ccc(-c2nn(C)c(=O)c3ccccc23)cc1NC(=O)Cn1nc(C)c2ccccc2c1=O | 65.9 | . | . | 37.3 | . | 46.6
O=C(C=Cc1ccccn1)c1ccccc1O | 74.0 | / | / | 56.8 | . | 60.1
CC(Oc1cccc(Cl)c1)C(=O)Nc1nc(-c2ccccn2)cs1 (stereo not drawn) | 87.5 | . | . | 70.1 | . | 78.3
CCC(=O)OCCNc1cc(Sc2nc3ccccc3[nH]2)c2nonc2c1[N+](=O)[O-] | 117.0 | / | / | 101.6 | . | 106.3
CCC1=NN(C(=O)c2ccc(Br)cc2)C(O)(c2ccccc2)C1 (stereo not drawn) | 73.4 | . | . | 48.1 | . | .
O=C(C=Cc1ccccc1)c1ccc([N+](=O)[O-])cc1 | . | / | / | . | . | /
CN1CCN(S(=O)(=O)c2ccc(NC(=S)NC(=O)c3ccc(Cl)cc3)cc2)CC1 | . | / | / | . | . | /
NC(=S)NN=C1c2cc(Cl)ccc2-c2c1cc(Cl)cc2[N+](=O)[O-] | 76 | / | / | 43 | . | 59
COc1ccc(-c2cc(=O)c3ccc(O)cc3o2)cc1 | . | / | / | . | . | /
CCCc1cc(=O)oc2cc(OC(=O)CN3C(=O)NC4(CCCC4)C3=O)ccc12 | 66.7 | . | . | 46.4 | . | .
Cc1nnc(Sc2cc(NCCCO)c([N+](=O)[O-])c3nonc23)s1 | 92 | / | / | 67 | . | 100
C/C(=N\NC(=O)C1COc2ccccc2O1)c1ccccn1 (stereo not drawn) | 78 | . | 58 | 75 | . | 68
O=C(O)c1cccc(Nc2ccc3nonc3c2[N+](=O)[O-])c1 | . | . | . | . | . | /
COc1ccc(C(=O)N/C(N)=N/c2nc3ccccc3o2)cc1 | . | . | . | . | . | /
COC(=O)c1ccc(CCc2cc(O)c(Br)cc2O)cc1 | / | / | / | 55 | . | 49
Cc1ccc(NC(=S)NCCc2ccc(S(N)(=O)=O)cc2)c(C)c1 | . | . | . | . | . | /
CCCCN(CC)c1nc(-c2ccncc2)nc2ccccc12 | . | . | . | . | . | /
SMILES | CCR6 antagonist | APJ agonist | APJ antagonist | CXCR6 block | EBI2 antag | CXCR6 antag conf
CCn1nnnc1SCC(=O)Nc1sc(C)c(C)c1C#N | . | . | . | . | . | /
CCOC(=O)C1=C(c2ccccc2)NC(N)=NC1c1ccc(OCc2ccc(C(=O)OC)cc2)cc1 (stereo not drawn) | . | . | . | 35 | . | .
CCN1C(=O)[C@H]2[C@@H](c3ccc(C(F)(F)F)cc3)N[C@]3(CCCN(Cc4ccco4)C3=O)[C@H]2C1=O | / | / | / | 54.9 | . | .
C/C(=N\NC(=O)CNC(=O)c1cccnc1)c1cccc(O)c1 | . | . | . | . | . | /
N#CCCn1cc(/C=N/O)c(-c2cccc([N+](=O)[O-])c2)n1 | . | . | . | . | . | /
CCOC(=O)N1CCN(C(=O)Cn2ccc3c(OC)cccc3c2=O)CC1 | . | . | . | . | . | /
O=[N+]([O-])c1cc2oc3c(c2c(C=NCc2ccccc2)c1O)CCCC3 | . | . | . | 43.8 | . | 59.4
S=C(Nc1ccccc1Oc1ccccc1)NC1CCCC1 | . | . | . | . | . | /
Cc1ccc(O)c(C(=O)CC(=O)c2ccc(Cl)cc2)c1 | 65.0 | / | / | 41.9 | . | 45.4
CC(Oc1ccccc1)C(=O)Nc1nc(-c2ccccn2)cs1 (stereo not drawn) | / | . | . | 37.5 | . | 64.0
CCOC(=O)Cn1ncc2c(=O)oc3ccccc3c21 | . | . | . | . | . | /
O=C(Nc1ccccc1)c1nnsc1S(=O)c1ccc(Cl)cc1 (stereo not drawn) | 101.1 | . | . | 89.2 | . | 96.7
O=C(O)C1CCc2sc3[nH]c(=S)n(-c4ccccc4)c(=O)c3c21 (stereo not drawn) | . | . | . | 43.8 | . | .
O=C(Nc1ccc2c(c1)OCO2)[C@@H]1[C@@H]2C(=O)N(C3CCCCC3)C(=O)[C@@H]2C2c3ccccc3C=CN21 (stereo partly drawn) | / | . | . | / | / | /
Cc1cccc(NS(=O)(=O)c2cccc(C(=O)N3CC(C)OC(C)C3)c2)c1 (stereo not drawn) | . | . | . | . | . | /
O=C(Nc1ccccc1SC(=O)c1ccccc1)c1ccccc1 | / | / | / | . | . | /
O=C(NC(=S)Nc1ccccc1O)c1cncc(Br)c1 | 66.0 | . | . | 47.3 | . | 48.4
O=C(Oc1c(Cl)cc(Cl)c2cccnc12)c1ccco1 | / | . | . | 44.8 | . | 69.5
CC(C)(C)c1ccc(C(=O)Nc2ccc(O)c3c(=O)cc(-c4ccccc4Cl)oc23)cc1 | . | . | . | . | . | /
FC(F)(F)c1ccc(NCCc2ccccc2)nc1 | . | . | . | . | . | /
COc1cc(/C=C(\C#N)c2nc3ccccc3o2)ccc1O | 55.3 | . | . | 49.1 | . | 43.0
CCOc1cc(CNCCO)c(Cl)cc1OCC(=O)NCCc1ccccc1 | . | . | . | 71 | . | .
Oc1ccc(F)c2cccnc12 | . | . | . | . | . | /
S=c1nc(-c2ccccc2)[nH]c2ccc(Br)cc12 | . | . | . | 42 | . | .
COc1ccc2nc(-n3c(O)c(C4=c5ccccc5=NC4=O)[nH]c3=S)sc2c1 | 78 | / | / | 64 | . | 52
COc1ccc(Nc2nc(N3CCCC3)c3ccccc3n2)cc1 | . | . | . | . | . | /
O=C(O)CCC(=O)NN1C(=O)c2ccccc2NC1c1ccco1 (stereo not drawn) | . | . | . | . | . | /
Cc1ccc(C)n1CCN1CCN(C(=O)CC#N)CC1 | . | . | . | . | . | /
CC(C)CNC(=O)C1(C)CCCCCN1Cc1ccccc1-c1ccccc1 (stereo not drawn) | / | / | / | 36.9 | . | .
CCOc1ccc(C(=O)N/N=C/c2cccc3cccnc23)cc1 | / | . | . | 56.4 | . | 64.4
